High-throughput results as filed in PubChem BioAssay.
MrgX1 PAM = positive allosteric modulators of MrgX1, primary screen, HEK293 cells, Fluo-4 calcium flux. Mas-related G-protein coupled receptor member X1 (Homo sapiens), Q96LB2. FDSS; hits give high values. B-score at 10 µM. 310,000 compounds, 0.63% hits;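 active = plate-corrected calcium response at least 3 library SD above typical, normal starting fluorescence, not activating the receptor alone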;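 note: compound read alongside a low EC10 to EC30 dose of BAM8-22 agonist; peak minus trough fluorescence over baseline measured at the second addition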
Target sequence (Q96LB2 whole entry, looked up): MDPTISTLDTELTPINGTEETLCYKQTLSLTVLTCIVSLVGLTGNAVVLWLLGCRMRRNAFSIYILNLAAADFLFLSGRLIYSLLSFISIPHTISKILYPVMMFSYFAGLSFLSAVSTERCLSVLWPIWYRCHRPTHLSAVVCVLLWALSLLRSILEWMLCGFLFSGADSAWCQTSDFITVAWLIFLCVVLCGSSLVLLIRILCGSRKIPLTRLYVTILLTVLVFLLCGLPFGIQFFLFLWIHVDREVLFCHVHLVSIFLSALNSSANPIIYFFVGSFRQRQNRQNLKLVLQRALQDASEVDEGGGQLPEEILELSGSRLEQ
MrgX1 ag = agonists of human MrgX1 receptor, primary screen, HEK293 cells, Fluo-4 calcium flux | Fluo-4 calcium fluorescence, agonist mode; hits give high values | B-score at 10 µM | 310,000 compounds, 0.44% hits | AID 588627, 2011;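 active = calcium response B-score plate-corrected fluorescence ratio at least 3 library SD, with starting fluorescence B-score inside 5 SD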
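Test system: Stable human MrgX1 HEK293 cell line | Schedule: Overnight plating before 1 h dye loading | Read-out basis: Baseline-normalised fluorescence change ratio, B-scored | Detection: Kinetic calcium dye fluorescence, Fluo-4 NW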
RGS4 act = RGS4 potentiators or activators, primary screen, cell-based, HEK293 M3R inducible RGS4, calcium flux. AID 463111, 2010. carbachol calcium flux Fluo4; hits give low values. B-score at 10 µM. 310,000 compounds, 0.92% hits;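 active = B-score of the integrated calcium signal more than 4 SD below the library mean, with starting fluorescence not abnormally high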;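 note: negative B-score means reduced calcium response which marks RGS4 activation or potentiation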
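System: HEK293 FlpIn-TREx cells, stable M3R, doxycycline-inducible RGS4. Timing: overnight RGS4 induction, 30 min dye load 37 °C, 20 min compound RT. Also added: carbachol, ECmax concentration. Measured by: Fluo4 fluorescence kinetic imaging of calcium. Evaluation: integrated calcium ratio converted to B score.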
MrgX1 antag = antagonists of human MrgX1 receptor, primary screen, HEK293 cells, Fluo-4 calcium flux; B-score at 10 µM; Mas-related G-protein coupled receptor member X1 (Homo sapiens), Q96LB2; AID 588676, 2011; 310,000 compounds, 1.3% hits; BAM8-22 antagonism; hits give low values;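 active = calcium-response B-score plate-corrected more than 3 library SD below zero, starting fluorescence within 5 deviations, no agonist response on first addition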;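 note: peak minus trough fluorescence over baseline after final BAM8-22 challenge near maximal dose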
RGS4 block = RGS4 inhibitors, primary screen, cell-based, HEK293 M3R inducible RGS4, calcium flux; B-score at 10 µM; Regulator of G-protein signaling 4 (Homo sapiens), P49798; Fluo-4 calcium flux; hits give high values; triggered by carbachol at its EC20; 310,000 compounds, 0.45% hits;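 active = B-score, a plate-corrected calcium signal, over three deviations above library mean, with baseline fluorescence within five deviations of library mean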;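 note: RGS4 expression induced by doxycycline in cells with stable M3 receptor; B-score is computed from the integrated fluorescence ratio over baseline after carbachol; higher B-score means a larger calcium signal and so more RGS4 inhibition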
Target sequence (P49798 whole entry, looked up): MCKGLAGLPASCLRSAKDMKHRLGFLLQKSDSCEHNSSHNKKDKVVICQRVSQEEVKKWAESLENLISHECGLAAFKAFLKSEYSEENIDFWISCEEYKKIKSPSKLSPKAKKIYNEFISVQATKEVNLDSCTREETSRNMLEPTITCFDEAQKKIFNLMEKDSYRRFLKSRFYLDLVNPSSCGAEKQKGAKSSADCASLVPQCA
MrgX1 allo conf = MrgX1 positive allosteric modulators, duplicate retest, confirmation, HEK293 cells, Fluo-4 calcium flux; activation (ratio percentage), % at 10 µM; Fluo-4 calcium fluorescence, FDSS; shares compounds with MrgX1 PAM; 1,200 compounds, 13% hits;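 active = ratio at least 3 SD above the weak peptide control, stable starting fluorescence, no direct agonism earlier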;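 note: compound followed by low BAM8-22 agonist challenge near EC20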
HEK293 Ca flux = nonspecific calcium signal in parental HEK293, confirmation, counter-screen for MrgX1 antagonist project, parental HEK293 cells, Fluo-4 calcium flux | Fluo-4 calcium fluorescence, FDSS | shares compounds with MrgX1 antag | fluorescence ratio F(max-min)/F0 at 10 µM | 4,000 compounds, 2% hits;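 active = duplicate-averaged calcium fluorescence ratio at least three times the standard deviation of buffer wells, a nonspecific response in parental cells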
HEK293 Ca counter = calcium response in parental HEK293 cells, primary screen, counter-screen for MrgX1 allosteric activator project, cell-based, Fluo-4 calcium flux, duplicate. shares compounds with MrgX1 antag. 4,000 compounds, 0.4% hits. AID 624114, 2012. fluorescence ratio F(max-min)/F0 at 10 µM. Fluo-4 fluorescence ratio; hits give high values;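 active = calcium fluorescence ratio, averaged over duplicates, at least 3 SD of the buffer-well ratio, meaning a nonspecific response in receptor-free cells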;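 note: untransfected parental HEK293 lacking MrgX1 used as counterscreen for MrgX1 allosteric activators; fluorescence change taken during the second addition on a kinetic imager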
HEK293 Ca cntr2 = calcium response in parental HEK293 cells, primary screen, counter-screen for MrgX1 agonist project, cell-based, Fluo-4 calcium flux, duplicate, agonist mode | Fluo-4 calcium fluorescence (FDSS); hits give high values | shares compounds with MrgX1 antag | fluorescence ratio F(max-min)/F0 at 10 µM | AID 624115, 2012 | 4,000 compounds, 8.7% hits;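 active = calcium fluorescence ratio at least three times the spread of buffer wells, meaning a non-specific response in parental cells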
Numbers without * were called inactive. Only some compounds are listed: those with a hit (about 3.5% of all), similar ones and a draw of the others.

Results for CC(C)Cc1ccc(C(C)C(=O)Nc2ccccc2O)cc1 (stereo not drawn) ?
MrgX1 PAM: 7*; MrgX1 ag: inactive; RGS4 act: inactive; MrgX1 antag: inactive; RGS4 block: inactive; MrgX1 allo conf: inactive; HEK293 Ca flux: inactive; HEK293 Ca counter: inactive; HEK293 Ca cntr2: inactive

What do the screens show for `Cc1c(-c2nc(N)nc(Nc3ccccc3)n2)oc2ccccc12`?
MrgX1 PAM: 20*; MrgX1 ag: inactive; RGS4 act: inactive; MrgX1 antag: inactive; RGS4 block: inactive; MrgX1 allo conf: inactive; HEK293 Ca flux: inactive; HEK293 Ca counter: inactive; HEK293 Ca cntr2: inactive

What do the screens show for `O=C(O)c1ccc(CSc2nc(-c3ccccc3)cc(C(F)(F)F)n2)cc1`?
MrgX1 PAM: inactive; MrgX1 ag: inactive; RGS4 act: inactive; MrgX1 antag: inactive; RGS4 block: inactive

How did COc1ccc(NC(=O)c2cccc(-c3ccc(O)cc3)c2)cn1 do in these assays?
MrgX1 PAM: inactive; MrgX1 ag: inactive; RGS4 act: inactive; MrgX1 antag: inactive; RGS4 block: inactive

How did COC(=O)c1c(-c2ccc(F)cc2)csc1NC(=O)c1ccco1 do in these assays?
MrgX1 PAM: 22*; MrgX1 ag: inactive; RGS4 act: inactive; MrgX1 antag: inactive; RGS4 block: inactive; MrgX1 allo conf: 22%*; HEK293 Ca flux: inactive; HEK293 Ca counter: inactive; HEK293 Ca cntr2: inactive

How did Cc1ccc2nc(Cl)c(-c3ccccc3)cc2c1 do in these assays?
MrgX1 PAM: 8.3*; MrgX1 ag: inactive; RGS4 act: inactive; MrgX1 antag: inactive; RGS4 block: inactive; MrgX1 allo conf: inactive; HEK293 Ca flux: inactive; HEK293 Ca counter: inactive; HEK293 Ca cntr2: inactive

How did COc1cc(/C=C2/C(=N)N3N=C(C)SC3=NC2=O)ccc1OS(=O)(=O)c1ccc(C)cc1 do in these assays?
MrgX1 PAM: inactive; MrgX1 ag: inactive; RGS4 act: inactive; MrgX1 antag: inactive; RGS4 block: inactive

Results for COC(=O)c1ccc(Oc2nc(C)cc(Oc3ccccc3)n2)cc1 ?
MrgX1 PAM: 19*; MrgX1 ag: inactive; RGS4 act: inactive; MrgX1 antag: inactive; RGS4 block: inactive; MrgX1 allo conf: 7.3%*; HEK293 Ca flux: inactive; HEK293 Ca counter: inactive; HEK293 Ca cntr2: inactive

Results for O=C(NCCOc1ccccc1F)c1cc(F)c(F)cc1Cl ?
MrgX1 PAM: inactive; MrgX1 ag: inactive; RGS4 act: inactive; MrgX1 antag: inactive; RGS4 block: inactive

Results for Cc1ccc(-c2nc(S(=O)(=O)c3ccc(C)cc3)c(SCC(N)=O)o2)cc1 ?
MrgX1 PAM: inactive; MrgX1 ag: inactive; RGS4 act: inactive; MrgX1 antag: inactive; RGS4 block: inactive

Results for CCn1c(SCC(=O)OC)nc2sc3c(c2c1=O)CC(C)(C)OC3 ?
MrgX1 PAM: inactive; MrgX1 ag: inactive; RGS4 act: inactive; MrgX1 antag: inactive; RGS4 block: inactive

How did Cc1cc(F)ccc1NC(=O)c1cnccn1 do in these assays?
MrgX1 PAM: 11*; MrgX1 ag: inactive; RGS4 act: inactive; MrgX1 antag: inactive; RGS4 block: inactive; MrgX1 allo conf: inactive; HEK293 Ca flux: inactive; HEK293 Ca counter: inactive; HEK293 Ca cntr2: inactive

How did O=C(NCc1ccc(F)cc1)C1CCCN(S(=O)(=O)c2ccc(-n3cnnn3)cc2)C1 (stereo not drawn) do in these assays?
MrgX1 PAM: 8*; MrgX1 ag: inactive; RGS4 act: inactive; MrgX1 antag: inactive; RGS4 block: inactive; MrgX1 allo conf: inactive; HEK293 Ca flux: inactive; HEK293 Ca counter: inactive; HEK293 Ca cntr2: inactive

What do the screens show for `O=C(Nc1nc2c(F)cc(F)cc2s1)c1ccco1`?
MrgX1 PAM: 16*; MrgX1 ag: inactive; RGS4 act: inactive; MrgX1 antag: inactive; RGS4 block: inactive; MrgX1 allo conf: inactive; HEK293 Ca flux: inactive; HEK293 Ca counter: inactive; HEK293 Ca cntr2: inactive

Results for COCCN1CCN(Cc2nc(C3(c4ccc(C)cc4)CCCC3)no2)CC1 ?
MrgX1 PAM: 9*; MrgX1 ag: inactive; RGS4 act: inactive; MrgX1 antag: inactive; RGS4 block: inactive; MrgX1 allo conf: inactive; HEK293 Ca flux: inactive; HEK293 Ca counter: inactive; HEK293 Ca cntr2: inactive

What do the screens show for `COc1ccccc1NS(=O)(=O)c1cccc(NC(=O)c2[nH]c(C)c(C(C)=O)c2C)c1`?
MrgX1 PAM: 7.4*; MrgX1 ag: inactive; RGS4 act: inactive; MrgX1 antag: inactive; RGS4 block: inactive; MrgX1 allo conf: inactive; HEK293 Ca flux: inactive; HEK293 Ca counter: inactive; HEK293 Ca cntr2: inactive

What do the screens show for `Cc1cc(C)n(-c2ccc(C(=O)O)cc2)n1`?
MrgX1 PAM: inactive; MrgX1 ag: inactive; RGS4 act: inactive; MrgX1 antag: inactive; RGS4 block: inactive

How did COc1ccc(Cn2c(S(=O)(=O)CC(N)=O)nc3ccccc32)cc1[N+](=O)[O-] do in these assays?
MrgX1 PAM: inactive; MrgX1 ag: inactive; RGS4 act: inactive; MrgX1 antag: inactive; RGS4 block: inactive

How did Cc1cc(NC(=O)CCS(=O)(=O)c2nc(-c3ccccc3)cc(C(F)(F)F)n2)no1 do in these assays?
MrgX1 PAM: inactive; MrgX1 ag: inactive; MrgX1 antag: inactive

What do the screens show for `O=C(COC(=O)c1cc(=O)[nH]c2ccccc12)c1cccs1`?
MrgX1 PAM: inactive; MrgX1 ag: inactive; RGS4 act: inactive; MrgX1 antag: inactive; RGS4 block: inactive
